ChEMBL document CHEMBL3739379, “Anti-Candida activity and cytotoxicity of a large library of new N-substituted-1,3-thiazolidin-4-one derivatives” (Eur J Med Chem, 2016)
In brackets after ≈: the same amount, converted by molar mass.

Key:
Type in all cases: functional
[1] = test system: Staphylococcus haemolyticus; assay: Antibacterial activity against Staphylococcus haemolyticus after 18 to 22 hrs by broth microdilution method
Outline: (§1)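 Broth microdilution per NCCLS in Mueller-Hinton II broth; isolates subcultured for purity. Compounds dissolved in DMSO, serial dilutions 256 to 0.5 µg/mL; inoculum 10^5/mL. Controls: organism without compound, medium only. Incubation 18 to 22 h at 35 °C. MIC is the lowest concentration giving complete growth inhibition, read by unaided eye.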

Enterococcus faecalis = assay: Antibacterial activity against […] faecalis after 18 to 22 hrs by broth microdilution method; outline: as §1
Pichia kudriavzevii = assay: Antifungal activity against Candida krusei clinical isolate after 24 hrs by sabouraud dextrose broth based microdilution method
Outline: (§2)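 Clinical isolates identified by conventional methods and subcultured for purity. Broth microdilution per NCCLS in Sabouraud dextrose broth; compounds dissolved in DMSO and serially diluted; inoculum 10^3/mL. Controls: fungi without compound, medium only. Incubated 24 h at 37 °C. MIC is the lowest concentration with complete growth inhibition by unaided eye. Values are geometric means over isolates per species.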

Enterobacter sp. = assay: Antibacterial activity against Enterobacter sp. after 18 to 22 hrs by broth microdilution method; outline: as §1
Klebsiella oxytoca = assay: Antibacterial activity against Klebsiella oxytoca after 18 to 22 hrs by broth microdilution method; outline: as §1
Candida parapsilosis = assay: Antifungal activity against Candida parapsilosis clinical isolate after 24 hrs by sabouraud dextrose broth based microdilution method; conditions: Lodderomyces parapsilosis; outline: as §2
Candida tropicalis = assay: Antifungal activity against Candida tropicalis clinical isolate after 24 hrs by sabouraud dextrose broth based microdilution method; outline: as §2
Nakaseomyces glabratus = assay: Antifungal activity against Candida glabrata clinical isolate after 24 hrs by sabouraud dextrose broth based microdilution method; outline: as §2
[Candida] sake = Antifungal activity against Candida sake clinical isolate after 24 hrs by sabouraud dextrose broth based microdilution method; conditions: Fermentozyma sake; outline: as §2
Proteus mirabilis = assay: Antibacterial activity against Proteus mirabilis after 18 to 22 hrs by broth microdilution method; outline: as §1
Staphylococcus warneri = assay: Antibacterial activity against Staphylococcus warneri after 18 to 22 hrs by broth microdilution method; outline: as §1
Staphylococcus aureus = assay: Antibacterial activity against Staphylococcus aureus after 18 to 22 hrs by broth microdilution method; outline: as §1
Escherichia coli = assay: Antibacterial activity against Escherichia coli at after 18 to 22 hrs by broth microdilution method; outline: as §1
Candida albicans = assay: Antifungal activity against Candida albicans clinical isolate after 24 hrs by sabouraud dextrose broth based microdilution method; outline: as §2

Compound | MIC (Enterococcus faecalis) [µg/mL] | MIC (Pichia kudriavzevii) [µg/mL] | MIC (Enterobacter sp.) [µg/mL] | MIC (Klebsiella oxytoca) [µg/mL] | MIC (Candida parapsilosis) [µg/mL] | MIC (Candida tropicalis) [µg/mL] | MIC (Nakaseomyces glabratus) [µg/mL] | MIC ([Candida] sake) [µg/mL] | MIC (Proteus mirabilis) [µg/mL] | MIC (Staphylococcus warneri) [µg/mL] | MIC (Staphylococcus aureus) [µg/mL] | MIC (Escherichia coli) [µg/mL] | MIC (Candida albicans) [µg/mL] | MIC [1] [µg/mL]
CCC(CC)=N/N=C1\SCC(=O)N1CN1C(=O)c2ccccc2C1=O | > 256 | 8 (≈ 22.3 µM) | > 256 | > 256 | 8 (≈ 22.3 µM) | 8 (≈ 22.3 µM) | 8 (≈ 22.3 µM) | 8 (≈ 22.3 µM) | > 256 | > 256 | > 256 | > 256 | 2 (≈ 5.58 µM) | > 256
O=C1c2ccccc2C(=O)N1CN1C(=O)CS/C1=N\N=C\c1ccc2c(c1)OCO2 | > 256 | 32 (≈ 75.8 µM) | > 256 | > 256 | 128 (≈ 303 µM) | 8 (≈ 18.9 µM) | 8 (≈ 18.9 µM) | 128 (≈ 303 µM) | > 256 | > 256 | > 256 | > 256 | 8 (≈ 18.9 µM) | > 256
O=C1c2ccccc2C(=O)N1CN1C(=O)CS/C1=N\N=C\c1cccc2ccccc12 | > 256 | 128 (≈ 299 µM) | > 256 | > 256 | 128 (≈ 299 µM) | 128 (≈ 299 µM) | 16 (≈ 37.3 µM) | 128 (≈ 299 µM) | > 256 | > 256 | > 256 | > 256 | 256 (≈ 597 µM) | > 256
C=CCC/C(C)=N/N=C1\SCC(=O)N1CN1C(=O)c2ccccc2C1=O | > 256 | 32 (≈ 86.4 µM) | > 256 | > 256 | 128 (≈ 346 µM) | 4 (≈ 10.8 µM) | 32 (≈ 86.4 µM) | 8 (≈ 21.6 µM) | > 256 | > 256 | > 256 | > 256 | 4 (≈ 10.8 µM) | > 256
CCCCCC/C(C)=N/N=C1\SCC(=O)N1Cc1cccc2ccccc12 | > 256 | 8 (≈ 21 µM) | > 256 | > 256 | 16 (≈ 41.9 µM) | 8 (≈ 21 µM) | 2 (≈ 5.24 µM) | 16 (≈ 41.9 µM) | > 256 | > 256 | > 256 | > 256 | 2 (≈ 5.24 µM) | > 256
C/C(=N\N=C1/SCC(=O)N1CN1C(=O)c2ccccc2C1=O)c1cccs1 | > 256 | 4 (≈ 10 µM) | > 256 | > 256 | 4 (≈ 10 µM) | 2 (≈ 5.02 µM) | 32 (≈ 80.3 µM) | 8 (≈ 20.1 µM) | > 256 | > 256 | > 256 | > 256 | 4 (≈ 10 µM) | > 256
O=C1CS/C(=N\N=C\c2cccnc2)N1Cc1cccc2ccccc12 | > 256 | 32 (≈ 88.8 µM) | > 256 | > 256 | 32 (≈ 88.8 µM) | 8 (≈ 22.2 µM) | 8 (≈ 22.2 µM) | 32 (≈ 88.8 µM) | > 256 | > 256 | > 256 | > 256 | 4 (≈ 11.1 µM) | > 256

More lines, main results first:

MIC (Enterococcus faecalis) [µg/mL] | MIC (Pichia kudriavzevii) [µg/mL] | MIC (Enterobacter sp.) [µg/mL] | MIC (Klebsiella oxytoca) [µg/mL] | MIC (Candida parapsilosis) [µg/mL] | MIC (Candida tropicalis) [µg/mL] | MIC (Nakaseomyces glabratus) [µg/mL] | MIC ([Candida] sake) [µg/mL] | MIC (Proteus mirabilis) [µg/mL] | MIC (Staphylococcus warneri) [µg/mL] | MIC (Staphylococcus aureus) [µg/mL] | MIC (Escherichia coli) [µg/mL] | MIC (Candida albicans) [µg/mL] | Compound | MIC [1] [µg/mL]
> 256 | 16 (≈ 43.8 µM) | > 256 | > 256 | 16 (≈ 43.8 µM) | 4 (≈ 10.9 µM) | 8 (≈ 21.9 µM) | 2 (≈ 5.47 µM) | > 256 | > 256 | > 256 | > 256 | 4 (≈ 10.9 µM) | CC1CCCC/C1=N\N=C1/SCC(=O)N1Cc1cccc2ccccc12 (stereo not drawn) | > 256
> 256 | 4 (≈ 11.1 µM) | > 256 | > 256 | 8 (≈ 22.2 µM) | 16 (≈ 44.4 µM) | 32 (≈ 88.8 µM) | 4 (≈ 11.1 µM) | > 256 | > 256 | > 256 | > 256 | 128 (≈ 355 µM) | O=C1CS/C(=N\N=C2CCCCCC2)N1Cc1ccc([N+](=O)[O-])cc1 | > 256
> 256 | 128 (≈ 360 µM) | > 256 | > 256 | 32 (≈ 90 µM) | 256 (≈ 720 µM) | 32 (≈ 90 µM) | 32 (≈ 90 µM) | > 256 | > 256 | > 256 | > 256 | 256 (≈ 720 µM) | O=C1CS/C(=N\N=C\c2cccnc2)N1Cc1ccc([N+](=O)[O-])cc1 | > 256
> 256 | 2 (≈ 5.44 µM) | > 256 | > 256 | 2 (≈ 5.44 µM) | 64 (≈ 174 µM) | 8 (≈ 21.8 µM) | 2 (≈ 5.44 µM) | > 256 | > 256 | > 256 | > 256 | 4 (≈ 10.9 µM) | CCCCC/C(C)=N/N=C1\SCC(=O)N1Cc1cccc2ccccc12 | > 256
> 256 | 16 (≈ 46.5 µM) | > 256 | > 256 | 16 (≈ 46.5 µM) | 2 (≈ 5.81 µM) | 8 (≈ 23.2 µM) | 2 (≈ 5.81 µM) | > 256 | > 256 | > 256 | > 256 | 4 (≈ 11.6 µM) | O=C1CS/C(=N\N=C\c2ccco2)N1Cc1ccc([N+](=O)[O-])cc1 | > 256
